The source of these data is ChEMBL document CHEMBL1759850, “Design, synthesis, and biological evaluation of novel γ-carboline ketones as anticancer agents” (Eur J Med Chem, 2011).

For assay [1], the system named is A549. The experiment in a line: Cytotoxicity against human A549 cells after 48 hrs by MTT assay. It is filed as functional, cell-based. The conditions noted are these: A549, 48 h. In outline: (§1)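 Cells were exposed to drug for 48 h, then given MTT in RPMI-1640 for a further 4 h at 37 °C. Formazan was dissolved in DMSO and absorbance read at 570 nm after 5 min. Each assay was run in triplicate in three independent experiments. IC50 (50% inhibition of viability) was computed by dose-effect analysis.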
On the technique in general: Tetrazolium dyes change colour on reduction, which living cells bring about.

The test system of assay [2] is K562. The experiment in a line: Cytotoxicity against human multidrug-resistant K562 cells after 48 hrs by MTT assay. The conditions noted are these: K562, 48 h. It is filed as functional, cell-based. In outline: as §1
Assay [3] relates to MCF7. The experiment in a line: Cytotoxicity against human MCF7 cells after 48 hrs by MTT assay. It is filed as functional, cell-based. The conditions noted are these: MCF7, 48 h. An outline of the steps: as §1
For assay [4], the system named is HCT-116. The experiment in a line: Cytotoxicity against human HCT116 cells after 48 hrs by MTT assay. Type of assay: functional, cell-based. The following applies: HCT-116, 48 h. An outline of the steps: as §1
The nature of assay [5]: Cytotoxicity against human SGC cells after 48 hrs by MTT assay. It is filed as functional, cell-based. In outline:
as §1

Assay [6] has as its system K562. The experiment in a line: Cytotoxicity against human K562 cells after 48 hrs by MTT assay. Type of assay: functional, cell-based. The following applies: K562, 48 h. An outline of the steps: as §1
For assay [7], the system named is A549. Description: Cell cycle arrest in human A549 cells assessed as accumulation at S phase at 2 uM after 48 hrs by flow cytometric analysis. Type of assay: functional. In outline: (§2)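 A549 cells in exponential growth were treated for 48 h, washed twice in PBS and fixed in 75% ethanol. They were then incubated for 0.5 h at 37 °C and stained with propidium iodide for 15 min. DNA content was read on a FACSCalibur flow cytometer.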

The target in assay [8] is Tubulin. Description: Inhibition of tubulin polymerization in human MCF7 cells by fluorometric analysis. An outline of the steps:
(§3)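 Tubulin polymerization was run at 37 °C in 80 mM PIPES (pH 6.9) with 20% glycerol, 1 mM GTP, 2.0 mM MgCl2 and 0.5 mM EGTA. It was followed kinetically on a fluorescence plate reader.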

Assay [9] deals with A549. Description: Cell cycle arrest in human A549 cells assessed as accumulation at G0/G1 phase at 2 uM after 48 hrs by flow cytometric analysis. It is filed as functional. In outline: as §2
For orientation: A flow cytometer gives signals particle by particle.

The target of assay [10] is Tubulin. Description: Inhibition of tubulin polymerization in human K562 cells by fluorometric analysis. In outline:
as §3

Assay [11] relates to A549. Description: Cell cycle arrest in human A549 cells assessed as accumulation at G2/M phase at 2 uM after 48 hrs by flow cytometric analysis. Type of assay: functional. In outline: as §2

Where only a bound is given, the exact number is not on record here.

As usually defined, the IC50 is the concentration that gives 50% inhibition.

As to `CCn1c2ccc(C(=O)c3ccc(Br)cc3)cc2c2c[n+](CC)ccc21`, the IC50 is greater than 100 µM in assay [1]; greater than 100 µM in [2]; 56 µM in [3]; greater than 100 µM in [4]; greater than 100 µM in [5]; greater than 100 µM in [6].
For `Cn1c2ccncc2c2cc(C(=O)c3ccccc3)ccc21`, the IC50 in assay [6] worked out at 4.82 µM.
On to `CCn1c2ccncc2c2cc(C(=O)c3ccccc3)ccc21`, for which the IC50 in assay [1] turned out to be 23.2 µM; in [2], 9.09 µM; in assay [3], 8.36 µM; in assay [4], 8.63 µM; in assay [5], 11.8 µM; in assay [6], 4.96 µM.
`CC(C)n1c2ccncc2c2cc(C(=O)c3ccccc3)ccc21` gave an IC50 in [6] of 6.46 µM. In other words, the single-digit micromolar range.
Consider `CCn1c2ccncc2c2cc(C(=O)c3ccc(OC)cc3)ccc21`, for which the IC50 in [1] is 20.5 µM; in assay [2], 2.09 µM; in assay [3], 3.85 µM; in assay [4] it was 70.2 µM; in [5] it was 17.8 µM; in assay [6] it was 6.39 µM.
For `CCn1c2ccncc2c2cc(C(=O)c3cccc(OC)c3)ccc21`, the IC50 came to 21.4 µM in assay [1]; 1.57 µM in [2]; 9.99 µM in [3]; 34.3 µM in assay [4]; 18.7 µM in assay [5]; 6.42 µM in assay [6].
`CCn1c2ccncc2c2cc(C(=O)c3ccc(S(C)(=O)=O)cc3)ccc21`: the IC50 in assay [1] turned out to be 24.2 µM; in assay [2] it was 0.66 µM; in [3] it was 3.28 µM; in assay [4], 37.8 µM; in [8], 4.3 µM; in assay [5] it was 24.9 µM. The IC50 in assay [6] came out at 5.26 µM; in [10], 4.3 µM. For the same compound, the Activity is reported as 26.59% in assay [7], 10.29% in assay [9] and 63.12% in assay [11].
For the compound `CCn1c2ccncc2c2cc(C(=O)c3ccc(Cl)cc3)ccc21`, the IC50 came out at 27.2 µM in assay [1]; 1.58 µM in [2]; 30.6 µM in assay [3]; 62.6 µM in [4]; 62.5 µM in assay [5]; 4.69 µM in assay [6].
For `CCn1c2ccncc2c2cc(C(=O)c3ccccc3Cl)ccc21`, the IC50 came to 41.4 µM in assay [1]; 7.08 µM in assay [2]; 21 µM in assay [3]; 42.3 µM in assay [4]; 38.6 µM in assay [5]; 13.7 µM in [6].
For `CCn1c2ccncc2c2cc(C(=O)c3ccc(Br)cc3)ccc21`, the IC50 was 35.1 µM in assay [1]; 1.58 µM in assay [2]; greater than 100 µM in assay [3]; 24.3 µM in assay [4]; 34 µM in assay [5]; 2.11 µM in [6].
On to `CCn1c2ccncc2c2cc(C(=O)c3ccccc3F)ccc21`, for which the IC50 stood at 46.8 µM in assay [1]; 1.45 µM in assay [2]; 4.74 µM in assay [3]; 35.9 µM in assay [4]; 35.6 µM in assay [5]; 12.2 µM in [6].
With `CCn1c2ccncc2c2cc(C(=O)c3ccc([N+](=O)[O-])cc3)ccc21`, the IC50 in assay [1] is 29.1 µM; in [2], 3.68 µM; in assay [3] it was 3.21 µM; in [4], 59.2 µM; in [5], greater than 100 µM; in [6], 16.8 µM.
On to `CCn1c2ccncc2c2cc(C(=O)c3ccc(N)cc3)ccc21`, for which the IC50 is 49.3 µM in [1]; 23.3 µM in assay [2]; 5.04 µM in [3]; 40.6 µM in assay [4]; greater than 100 µM in assay [5]; 13.4 µM in assay [6].
With `CCn1c2ccc(C(=O)c3ccccc3)cc2c2c[n+](CC)ccc21`, the IC50 is greater than 100 µM in [1]; greater than 100 µM in assay [2]; 12 µM in assay [3]; greater than 100 µM in assay [4]; greater than 100 µM in [5]; greater than 100 µM in assay [6].
